MBD2 inh = MBD2-methylated oligo binding inhibition; TR-FRET, MBD2 binding to methylated oligonucleotide; inhibition, % at 4.4 µM; AID 686964; Q9UBB5; 370,000 compounds, 0.31% hits; in the data active = inhibition above about 13%
UHRF1 MBD2 ctr = human UHRF1 methylated DNA binding inhibitors | Q96T88 | UHRF1 binding to methylated oligo, TR-FRET | inhibition, % at 4.4 µM | 370,000 compounds, 0.75% hits | AID 687016; in the data active = inhibition above about 21%;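 also: UHRF1 SRA domain binding a hemimethylated CpG hairpin DNA probe; 0% = median of test compound wells and 100% = reference inhibitor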
LEDGF integ inh = blocks HIV-1 LEDGF/p75-dependent DNA integration. TR-FRET IN-LEDGF/p75 DNA integration, Eu/Cy5. inhibition, % at 3.7 µM. 370,000 compounds, 0.64% hits. AID 743269;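 active = inhibition above the screen-wide mean plus 3 SD, cut at about 13% in these data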;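 also: signal is the Cy5 over europium emission ratio at 671 and 618 nm; 0% = plate median of compound wells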
CASP6 VEID inh = caspase-6 (human) enzyme inhibition. AID 686996. inhibition, % at 12.5 µM. P55212. 350,000 compounds, 0.53% hits. purified caspase-6, Z-VEID-R110 cleavage fluorescence;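 active = mean inhibition across replicates at least about 35%, with every replicate also reaching that limit, limit read from the data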;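 also: 0% = median of neutral control wells and 100% = no fluorescence left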
TDP2 absorb = TDP2 (human) inhibition, absorbance primary screen | 370,000 compounds, 0.34% hits | AID 720702 | inhibition, % at 12.8 µM | recombinant TDP2, T5PNP hydrolysis, p-nitrophenol absorbance 415 nm;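 active = inhibition above the mean of all tested compounds plus 3 SD, set per campaign, cut at about 25% in these data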;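 also: 0% = DMSO with enzyme and 100% = buffer with substrate but no TDP2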
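Incubation: 2 h at 37 °C; Test system: recombinant human TDP2; Quantity: enzyme 120 nM; Read-out basis: percent inhibition; Medium: 50 mM Tris-HCl pH 7.5 with Mg2+, KCl, DTT, BSA; Repeats: single replicate; Compound: 12.8 µM single point, 1% DMSO; Signal: epi absorbance; Reagent: 5 mM T5PNP chromogenic substrate; Benchmarks: no-enzyme high, DMSO-plus-enzyme low.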
NSD2 HMT inh = blocks human histone methyltransferase NSD2; AID 743445; inhibition, % at 12.5 µM; O96028; 310,000 compounds, 0.54% hits; NSD2 peptide methylation, AlphaScreen, 120 min; in the data active = inhibition above about 50%
* hit, by the source's call; / = not tested or not shown; ! = not active in a repeat. Hits are enriched below; roughly 1.8% of the tested compounds scored in any of these assays.

SMILES	MBD2 inh	UHRF1 MBD2 ctr	LEDGF integ inh	CASP6 VEID inh	TDP2 absorb	NSD2 HMT inh
COC(=O)[C@H](Cc1c[nH]c2ccccc12)NC(=O)Cc1c[nH]c2ccccc12	-1.5	-2.6	1.1	5.0	0.2	2.3
Cn1c(=O)c2[nH]c(Nc3ccccc3)nc2n(C)c1=O	4.5	1.7	-0.2	/	-4.7	-1.7
CCCC(=O)Nc1ccc2c(c1)C(=O)N(C)[C@H]1CC[C@H](CC(=O)Nc3ccccc3)O[C@H]1CO2	/	/	/	4.4	/	/
O=S(=O)(c1ccc2nc(Nc3ccccc3)ccc2c1)N1CCCCC1	11.4	23.4*	-1.6	-0.7	-3.2	-7.0
O=C(C[C@H]1C[C@@H]2c3cc(NC(=O)NC4CCCC4)ccc3O[C@@H]2[C@H](CO)O1)NCCc1ccccc1	/	/	/	-0.8	/	/
CN1CCN(CCCCOc2ccc(F)cc2)CC1	12.0	21.8*	3.8	/	8.9	-1.0
O=C1CS/C(=N\N=C\c2ccccc2Cl)N1CC1CC1	10.9	24.7*	0.8	0.8	4.2	5.3
Cc1ccc(NC(=O)CNC(=O)c2ccc(C)o2)cc1	3.0	-1.1	-1.4	-2.0	7.5	0.0
CCC(C)NS(=O)(=O)c1ccc(OCC(=O)NCc2ccco2)cc1 (centres undefined)	-1.4	24.9*	1.6	/	10.7	5.7
CN(C)CCCNC(=O)C[C@@H]1CC[C@@H](NS(=O)(=O)c2ccccc2)[C@H](CO)O1	/	/	/	-2.0	/	/
CC(CNC(=O)CCc1nnc(CCC2CCCCC2)o1)c1ccccc1 (centres undefined)	0.3	32.7*	-1.4	1.5	0.2	-0.3
O=C1c2ccccc2C(=O)c2[nH]c(=O)[nH]c21	-12.0	-4.7	2.9	82.6*	38.0*	35.2
C[C@@H]1CN([C@H](C)CO)S(=O)(=O)c2ccc(-c3ccc(F)cc3)cc2O[C@@H]1CN(C)C(=O)C1CCCCC1	/	/	/	1.5	/	/
C[C@H]1CN([C@@H](C)CO)C(=O)c2cc(NC(=O)NC3CCCCC3)ccc2O[C@@H]1CN(C)CC1CCCCC1	/	/	/	1.2	/	/
O=C(Cn1c2ccc(F)cc2c2nc3n(c(=O)c21)CCS3)Nc1ccccc1F	/	/	/	/	/	2.1
Cc1cccc(C)c1OCC(=O)N/N=C/c1cc2c(cc1[N+](=O)[O-])OCO2	5.2	-0.1	-1.1	-1.5	0.1	2.9
COC(=O)c1sccc1NC(=O)c1csc(C)c1	4.8	21.9*	5.1	/	-11.7	-4.6
O=C(CN(C(=O)c1csnn1)c1cccc2ccccc12)NCc1ccc(F)cc1	-3.8	-1.1	-0.4	0.4	-1.3	-4.7
Cc1cc(C)cc(NC(=O)c2ccc([N+](=O)[O-])o2)c1	-5.0	-2.4	3.1	/	1.9	-1.1
COc1ccc(N2CC(C(=O)N/N=C/c3ccc([N+](=O)[O-])cc3)CC2=O)cc1 (centres undefined)	-2.8	-1.2	-0.3	8.4	4.2	-1.9
CNC(=O)C[C@@H]1CC[C@@H]2[C@H](COc3ccc(NC(=O)Nc4ccccc4F)cc3C(=O)N2C)O1	/	/	/	5.8	/	/
CS(=O)(=O)N(CC(=O)Nc1ccc(S(=O)(=O)N2CCCC2)cc1)c1cccc(F)c1	6.1	27.6*	0.7	-1.4	1.9	-7.4
O=C(NC(=S)NC1CCSC1=O)c1cccs1 (centres undefined)	-3.3	49.7*	-2.2	4.3	-1.7	1.8
CCCNC(=O)OC1CC2CC1[C@H]1CCCCN1C2=O (some centres undefined)	8.7	22.6*	1.8	1.9	-9.5	/
CNC[C@H]1Oc2ccc(NC(=O)Cc3cn(C)c4ccccc34)cc2C(=O)N([C@H](C)CO)C[C@@H]1C	/	/	/	-1.9	/	/
CCCCn1c(N)c(N(CC(C)C)C(=O)c2cc(-c3ccco3)nc3ccccc23)c(=O)[nH]c1=O	1.2	3.2	1.9	39.3*	-10.2	3.6
COc1cc(NC(=O)c2cc(C)on2)cc(C(=O)Nc2cccc(C(F)(F)F)c2)c1	-2.9	92.8*!	1.7	-1.9	-1.2	/
COc1cc(C2(c3ccc(O)c(OC)c3)C(=O)Nc3c(C)cc(Br)cc32)ccc1O	0.2	31.1*	-2.9	8.6	1.5	0.8
CCNC(=O)[C@@H]1[C@@H](CO)[C@@H]2Cn3c(ccc(-c4cccnc4)c3=O)[C@@H]2N1Cc1ccc2c(c1)OCO2	/	/	/	1.7	/	/
COc1ccc(S(=O)(=O)N(C)C[C@H]2Oc3ccc(NS(=O)(=O)c4cn(C)cn4)cc3CC(=O)N([C@@H](C)CO)C[C@@H]2C)cc1	/	/	/	-0.3	/	/
